Active and inactive are the calls of the source. No cut-off for these calls is given here.
Assays:
[1] = molecular target: T1, Aurora kinase C (Homo sapiens, UniProt Q9UQB9); assay: Binding affinity to Aurora kinase C
T1 sequence (Q9UQB9 whole entry): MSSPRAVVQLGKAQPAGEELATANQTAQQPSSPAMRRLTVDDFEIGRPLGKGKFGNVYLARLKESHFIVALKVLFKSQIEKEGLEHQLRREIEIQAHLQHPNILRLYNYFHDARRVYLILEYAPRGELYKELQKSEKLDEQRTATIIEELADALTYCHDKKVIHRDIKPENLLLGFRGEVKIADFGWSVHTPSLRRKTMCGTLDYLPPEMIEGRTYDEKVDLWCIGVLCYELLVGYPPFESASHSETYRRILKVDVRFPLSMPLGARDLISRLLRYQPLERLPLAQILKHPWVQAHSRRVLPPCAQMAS

[2] = Clearance in athymic Nu/Nu rat at 50 mg/kg, iv administered using TPPW as vehicle; type: ADME, organism-based; parameters: dose 50 mg/kg, route intravenous; details: in vivo
Summary of the method: (§1)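 Plasma from K3 EDTA blood at 5, 15, 30 min, 1, 2, 4, 6, 24 h; acetonitrile extraction with internal standard, LC-MS/MS on C8 column, 5-95% ACN gradient with 0.05% formic acid.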

[3] = Clearance in Sprague-Dawley rat at 1 mg/kg, iv administered using PEG400/water as vehicle; type: ADME, organism-based; parameters: dose 1 mg/kg, route intravenous; details: in vivo
Summary of the method: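 SD rats fasted overnight, given 1 mg/kg iv in PEG400/water (3:1, v/v); three per arm. Blood into K3 EDTA at 5, 15, 30 min, 1, 2, 4, 6, 24 h, spun at 4 °C; plasma extracted with six volumes acetonitrile plus internal standard and quantified by LC-MS/MS (C8 column, formic acid/ACN gradient).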

[4] = Volume of distribution in Nu/Nu rat at 5 mg/kg, iv administered using TPPW as vehicle; type: ADME, organism-based; parameters: dose 5 mg/kg, route intravenous; details: in vivo; summary of the method: as §1
[5] = Volume of distribution in Nu/Nu rat at 50 mg/kg, iv administered using TPPW as vehicle; type: ADME, organism-based; parameters: dose 50 mg/kg, route intravenous; details: in vivo; summary of the method: as §1
[6] = tested on: HCT-116; assay: Antiproliferative activity against human HCT116 cells after 72 hrs by BrdU-based ELISA; type: functional, cell-based; details: HCT-116, 72 h
Summary of the method: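 HCT-116 cells in McCoy's 5A with 10% FBS and pen/strep, seeded 800 cells/well, left overnight at 37 °C, 5% CO2. Nine-point 3-fold serial dilutions in DMSO added for 72 h; BrdU colorimetric ELISA read at 450 and 690 nm. IC50 is the concentration halving proliferation; duplicate runs averaged.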

[7] = tested on: HCT-116; assay: Antitumor activity against human HCT116 cells xenografted in athymic nude rat assessed as tumor growth inhibition at 10 mg/kg, iv administered QD for 4 days per week followed by 3 days off per week for 3 weeks; type: functional, organism-based; parameters: dose 10 mg/kg
Summary of the method: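 Subcutaneous flank HCT-116 xenografts in nude rats; at Day 1 groups of 10 with mean tumor 301-306 mm³. Tail-vein iv in TPPW (2% Tween-80, 5% propylene glycol, 10% PG-400, 83% water) at 10 mL/kg, weight-adjusted: days 1,3,5,8,10,12,15,17,19 or days 1-4, 8-11, 15-18. Irinotecan control 100 mg/kg ip weekly ×3.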

## Cc1cc(Nc2nc(Sc3ccc(NC(=O)CN4CC[C@@H](C(=O)N5CCC(F)(F)C5)C4)cc3)nn3cccc23)n[nH]1
[1]
  Kd: < 10 nM
[2]
  clearance: 5.23 mL/min/kg
[3]
  clearance: 21.1 mL/min/kg
[4]
  Vd: 0.7 L/kg
[5]
  Vd: 0.62 L/kg
[6]
  IC50: 1.2 nM
[7]
  TGI: Active

— ChEMBL document CHEMBL2163334, “Discovery of highly potent and selective pan-Aurora kinase inhibitors with enhanced in vivo antitumor therapeutic index” (J Med Chem, 2012)
